# High-throughput results (PubChem)
# In the library only some 2.4% were active in any assay of this set; here they are far more common.
# ERAP1 HTS inh = human ERAP1 aminopeptidase inhibitors, primary screen, biochemical, single point, plate reader | 340,000 compounds, 0.15% hits | inhibition, % at 10.7 µM | recombinant ERAP1, Leu-AMC fluorescence, 60 min | Endoplasmic reticulum aminopeptidase 1 (Homo sapiens), Q9NZ08;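 active = mean replicate inhibition of at least 30%, or all replicates individually reaching that 30% level; inactive = mean below 30% and not every replicate reaching it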;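 note: 0% = neutral control wells and 100% = L-leucinethiol positive control wells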
# S100A4 inh HTS = inhibitors of S100A4-myosin IIA peptide binding, primary screen, biochemical, fluorescence polarization, TAMRA-MyoIIA peptide; Protein S100-A4 (Homo sapiens), P26447; AID 652163, 2013; inhibition, % at 10.7 µM; 360,000 compounds, 0.14% hits;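 active = mean inhibition of at least 70% across replicates, with every replicate also reaching that level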
# Target sequence (P26447 whole entry, looked up): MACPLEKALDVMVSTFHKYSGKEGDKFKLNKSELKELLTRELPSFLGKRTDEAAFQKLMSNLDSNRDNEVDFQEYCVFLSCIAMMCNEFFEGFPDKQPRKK
#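 Compound dosing: one dose per compound; test system: human S100A4 monomer with TAMRA-labelled myosin IIA peptide; probe or stimulus: TAMRA-labelled myosin IIA heavy-chain peptide probe, 5 nM; medium: HEPES buffer with Ca2+, pH 7.2; schedule: 5 min incubation before reading; benchmarks: neutral control DMSO, positive control TFP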
# Casp6 inh = human caspase-6 inhibitors, primary screen, biochemical, VEID-R110 fluorescence, single point, set 2 | AID 686996, 2013 | inhibition, % at 12.5 µM | 350,000 compounds, 0.53% hits | purified caspase-6, Z-VEID-R110 cleavage fluorescence;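 active = mean inhibition across replicates at least about 35%, with every replicate also reaching that limit, limit read from the data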;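 note: 0% = median of neutral control wells and 100% = no fluorescence left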
# Target sequence (P55212 24-179 limits assumed): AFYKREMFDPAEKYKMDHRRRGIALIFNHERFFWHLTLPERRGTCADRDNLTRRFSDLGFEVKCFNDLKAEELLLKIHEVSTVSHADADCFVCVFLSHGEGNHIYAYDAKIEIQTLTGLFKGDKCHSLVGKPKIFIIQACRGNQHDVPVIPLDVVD
# Target sequence (P55212 194-293 limits assumed): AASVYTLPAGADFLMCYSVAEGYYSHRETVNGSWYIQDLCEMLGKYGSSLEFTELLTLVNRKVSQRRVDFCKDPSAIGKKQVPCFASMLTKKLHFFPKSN
# PGC1a acetyl inh = inhibitors of PGC1a acetylation signal, primary screen, cell-based, U2OS, AlphaScreen, inhibitor mode; AlphaScreen anti-acetyl-lysine; with virally co-expressed GCN5 acetyltransferase; inhibition, % at 15.6 µM; 350,000 compounds, 0.17% hits; AID 651687, 2012;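 active = every replicate shows inhibition of at least 40%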;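 note: 0% = neutral control wells and 100% = positive control wells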
# Ecoli rRNA inh = reduced GFP signal of wild-type E. coli, primary screen, bacterial rRNA inhibitor project, GFP/RFP fluorescence, OD600, single point. GFP signal change (wild-type ribosome), % (test concentration not listed). E. coli WT GFP vs humanized-ribosome RFP mutants, 24 h; stronger effect = lower value; DMSO median 0, no signal -100. AID 720706, 2013. 350,000 compounds, 1.6% hits;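 active = significant combined selectivity score with lowered wild-type GFP, culture density cut under 30%, mutant RFP and density less affected; inactive = any of these conditions unmet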
# ARNT TACC3 PPI = disruptors of ARNT/TACC3 protein interaction, primary screen, biochemical, AlphaScreen, single concentration | Transforming acidic coiled-coil-containing protein 3 (Homo sapiens), Q9Y6A5 | AlphaScreen His-ARNT PAS-B/GST-TACC3 binding, luminescence; TACC3 fragment carries E629A point mutation | inhibition, % at 9.99 µM | 390,000 compounds, 0.66% hits;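 active = mean inhibition of replicates at least 50% and at least half of replicates each reaching 50%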;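 note: 0% = complete ARNT plus TACC3 wells and 100% = ARNT alone without TACC3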
# Active calls of the source: *; / = no result given.
SMILES,ERAP1 HTS inh,S100A4 inh HTS,Casp6 inh,PGC1a acetyl inh,Ecoli rRNA inh,ARNT TACC3 PPI
CN(CC(=O)Nc1cccc(F)c1)CC(=O)Nc1ccccc1-c1ccccc1,-1.2,-1.2,0.3,0.6,-46.0,5.6
O=C(O)/C=C/c1ccc(OCc2cccc(F)c2)cc1,-0.5,4.0,1.7,-1.5,-22.2*,-16.1
COc1ccc2nc3cccc(OC)c3nc2c1,7.6,1.5,49.9*,/,-25.7,26.6
Cc1ccccc1CC1(CO)CCCN(Cc2ccccc2Cl)C1 (stereo unspecified),-1.1,-6.0,-1.4,6.1,-27.8*,-0.2
CCCNC(=O)N(C)C[C@@H]1Oc2ncc(-c3ccccc3F)cc2C(=O)N([C@H](C)CO)C[C@@H]1C,0.3,65.8,1.5,15.6,-0.6,4.7
COc1ccc(NC(=O)CCc2nnc3ccc(N4CCC(C)CC4)nn23)cc1,2.1,-7.3,2.2,-14.5,-3.5,11.6
COc1ccc(S(=O)(=O)Nc2ccc3c(c2)CC(=O)N([C@H](C)CO)C[C@@H](C)[C@@H](CN(C)S(=O)(=O)c2ccc(Cl)cc2)O3)cc1,-0.1,-4.5,1.4,6.8,-6.1,24.7
C[C@@H]1CN([C@@H](C)CO)S(=O)(=O)c2ccc(C#Cc3ccncc3)cc2O[C@@H]1CN(C)C(=O)C1CC1,-0.8,-17.2,0.8,-10.7,-0.9,4.5
O=C(O)c1cc(C(=O)O)cc(N2C(=O)c3ccccc3C2=O)c1,-7.8,-1.7,21.4,/,/,/
Cc1noc(C)c1NC(=O)N[C@@H]1CC[C@H](CCNC(=O)C2CCOCC2)O[C@@H]1CO,-1.7,98.3*,1.9,15.1,2.1,28.2
CCN(CC)CCN(C(=O)c1ccc2c(c1)OCCO2)c1nc2c(Cl)cccc2s1,-2.6,-3.1,-4.8,/,-22.0*,10.1
C[C@@H]1CCCCO[C@@H](CN(C)S(=O)(=O)c2ccc(Cl)cc2)[C@H](C)CN([C@@H](C)CO)C(=O)c2cc(NC(=O)CCCN(C)C)ccc2O1,-3.6,12.1,-1.1,2.5,-0.8,9.3
Cc1ccc(-c2[nH]c3cc(C(=O)NCCCn4ccnc4)ccc3c(=O)c2O)cc1,6.7,-0.1,4.5,-0.4,-20.6*,/
Oc1c(CN2CCCCC2)ccc2cccnc12,10.3,4.2,69.3*,24.9,-13.4*,88.6*
CCCc1cc(=O)[nH]c(Nc2ccc3c(c2)OCCO3)n1,-9.0,3.0,0.6,9.6,-16.1*,/
C[C@@H]1CCCCO[C@H](CN(C)CC2CC2)[C@H](C)CN([C@@H](C)CO)C(=O)c2cc(NC(=O)Nc3ccc4c(c3)OCO4)ccc2O1,-0.1,-0.8,-0.6,1.0,-1.1,18.1
CCC(=O)Nc1ccc2c(c1)C(=O)N(C)[C@H]1CC[C@@H](CC(=O)NCCc3ccccc3)O[C@@H]1CO2,-3.1,9.2,-2.4,1.9,3.7,-4.0
COC(=O)C1=C(O)/C(=C\c2ccc(CNS(=O)(=O)c3ccc(Cl)cc3)o2)N=C1C,-6.1,-21.4,49.1*,/,12.1,25.7
COCC(=O)Nc1ccc2c(c1)OC[C@H](C)N(C(=O)C1CCCC1)C[C@H](C)[C@@H](OC)CN(C)C2=O,/,/,/,-4.0,-1.2,-2.5
CCn1c(=S)sc2c(=O)n(CC(=O)Nc3ccc(Cl)cc3)c(C)nc21,-1.0,-1.5,-0.8,5.8,-19.9*,-8.0
COc1ccc(CN(C)C[C@@H]2OCCCC[C@H](C)Oc3ccc(NC(=O)Cc4ccccc4)cc3C(=O)N([C@@H](C)CO)C[C@H]2C)cc1,/,/,/,-1.7,-2.2,5.7
COc1ccc2c3c([nH]c2c1)[C@H](CO)N(C(=O)c1ccncc1)CC31CCN(C(=O)C2CCC2)CC1,-0.8,6.2,-1.0,5.8,-0.6,/
O=C(NC(=S)Nc1ccc(S(=O)(=O)Nc2nccs2)cc1)c1ccc(Br)o1,-1.1,6.0,2.2,/,-14.2,52.3*
O=C(O)CCCN1C(=O)/C(=C/C=C/c2ccco2)SC1=S,11.6,-26.0,81.5*,/,8.9,2.6
Cc1ccn2cc(-c3cccc(S(=O)(=O)N4CC(C)OC(C)C4)c3)nc2c1 (stereo unspecified),-0.9,5.1,1.6,-4.4,-4.6,0.4
SMILES,ERAP1 HTS inh,S100A4 inh HTS,Casp6 inh,PGC1a acetyl inh,Ecoli rRNA inh,ARNT TACC3 PPI
COc1ccc(CC(=O)NNC(=O)c2ccccn2)cc1,-5.8,0.0,3.1,-0.1,-0.9,48.1*
O=C(C[C@@H]1C=C[C@@H](NC(=O)Nc2cccc(F)c2)[C@@H](CO)O1)NCC1CC1,-0.6,8.3,3.6,9.5,-1.2,-1.6
NS(=O)(=O)c1ccc(CNC(=O)/C=C/c2ccco2)cc1,2.3,4.6,35.7*,13.9,9.2,13.8
O=C(c1ccco1)N(CCCN1CCOCC1)c1nc(-c2ccc(F)cc2)cs1,0.4,-11.5,-4.1,-20.6,-33.0*,7.8
O=C(C[C@@H]1C[C@@H]2c3cc(NC(=O)c4cccnc4)ccc3O[C@@H]2[C@@H](CO)O1)NCC1CC1,-0.1,-1.8,-4.7,-6.1,-2.6,-14.2
C[C@@H]1CN([C@H](C)CO)C(=O)c2cc(C#Cc3ccccc3F)cnc2O[C@@H]1CN(C)C(=O)Cc1ccccc1,0.1,-26.3,-1.2,16.6,0.9,5.2
C=C1C[C@@]23CCC4[C@@](C)(CCC[C@@]4(C)C(=O)O)C2CC[C@]1(O)C3 (stereo partly specified),8.0,-1.0,1.8,/,/,1.3
CC(=O)N(C)C[C@@H]1Oc2ncc(-c3cccc(C#N)c3)cc2C(=O)N([C@H](C)CO)C[C@H]1C,0.8,0.9,-0.6,-0.2,2.3,-3.4
COCCCNC1=C(Cl)C(=O)c2ccccc2C1=O,3.6,-3.1,17.9,5.2,-40.0*,8.2
O=C(Nc1ccc(F)cc1)N[C@H]1CC[C@@H](CC(=O)N2CCOCC2)O[C@@H]1CO,-0.4,2.5,-1.7,-19.5,0.7,-8.3
COc1ccc(O)c(CN2CCN(C/C=C/c3ccccc3)CC2)c1,/,/,/,-8.8,/,14.6
CCc1nnc(NC(=O)CSc2sc3c(O)cc(=O)[nH]c3c2C#N)s1,-0.1,-9.1,64.5*,/,6.8,18.5
Cc1ccc(C2=NN=C(NC(=O)CSc3nncn3C)SC2)cc1,-1.3,-7.4,/,/,-23.1*,33.9
CCOc1ccccc1/C=C(\C(=O)O)c1ccc(S(=O)(=O)N2CCCCC2)s1,4.6,-2.8,35.8*,-1.1,/,3.1
O=S(=O)(Nc1cccc2ncccc12)c1cccs1,/,/,/,-47.1,/,58.1*
COc1ccccc1NC(=O)N1CCCCN2[C@H](CO)[C@@H](c3ccc(C#CC4CC4)cc3)[C@H]2C1,3.9,0.6,2.3,/,/,/
